Assay [1] has as its target T1, Kappa-type opioid receptor (Homo sapiens, UniProt P41145). The assay can be described thus: Displacement of [3H]U69593 from human kappa opioid receptor expressed in CHO cell membrane after 2 hrs by scintillation counting analysis. Type of assay: cell membranes.
The target in assay [2] is T1, Kappa-type opioid receptor. The assay can be described thus: Agonist activity at human kappa opioid receptor expressed in CHO cell membrane assessed as [35S]GTPgammaS binding after 3 hrs by liquid scintillation counting analysis. Type of assay: functional, cell membranes. (Binding of GTPγS marks nucleotide exchange on a G protein.)
In the next assay the target is Mu-type opioid receptor (Homo sapiens, UniProt P35372). The assay can be described thus: Displacement of [3H]DAMGO from human mu opioid receptor expressed in CHO cell membrane after 2 hrs by liquid scintillation counting analysis. Format: cell membranes.
Assay [3] has as its target T1, Kappa-type opioid receptor. The assay can be described thus: Agonist activity at human kappa opioid receptor expressed in CHO cell membrane assessed as [35S]GTPgammaS binding after 3 hrs by liquid scintillation counting analysis relative to (-)-U50488H. Format: functional, cell membranes.
Assay [4] addresses Delta-type opioid receptor (Homo sapiens, UniProt P41143). The assay can be described thus: Displacement of [3H]DADLE from human delta opioid receptor expressed in CHO cell membrane after 2 hrs by liquid scintillation counting analysis. Format: cell membranes. A general note: In a radioligand displacement assay an active substance lowers the binding of a labelled ligand.
For the next assay, the system named is Rattus norvegicus. The assay can be described thus: Antiaddiction activity in rat assessed as reduction in cocaine-induced drug seeking activity at 1 mg/kg, ip treated for 5 to 10 mins prior to priming injection of cocaine measured for 2 hrs. Format: functional, organism-based. Further details: dose 1 mg/kg. Summed up: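 Rats trained on FR5 cocaine self-administration (0.5 mg kg⁻¹/infusion, paired light cue, 2 h sessions). Extinction with sterile heparinized saline until active lever responses <20 per 2 h session. Next day, IP vehicle (75% DMSO) or test dose 5–10 min before IP cocaine prime (20 mg kg⁻¹). Active lever responding recorded for 2 h. N = 6 at 1 mg kg⁻¹; mean ±SEM.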

Assay [5] has as its target T1, Kappa-type opioid receptor. The assay can be described thus: Agonist activity at human kappa opioid receptor expressed in CHO cell membrane by [35S]GTPgammaS binding assay. Type of assay: functional, cell membranes.

SMILES strings stand for the structures. Active and inactive are the calls of the source. The calls are words filed in the database; no cut-off is given here. Where only a bound is given, the exact number is not on record here.

A word on the Ki: it is a dissociation constant, usually derived from enzyme kinetics or from competition with a known ligand. A low value points to higher affinity. Broadly, the Emax is the size of the effect at its maximum, as opposed to the concentration needed. In general, EC50 refers to the midpoint of the concentration-response curve.

T1 sequence (P41145 whole entry): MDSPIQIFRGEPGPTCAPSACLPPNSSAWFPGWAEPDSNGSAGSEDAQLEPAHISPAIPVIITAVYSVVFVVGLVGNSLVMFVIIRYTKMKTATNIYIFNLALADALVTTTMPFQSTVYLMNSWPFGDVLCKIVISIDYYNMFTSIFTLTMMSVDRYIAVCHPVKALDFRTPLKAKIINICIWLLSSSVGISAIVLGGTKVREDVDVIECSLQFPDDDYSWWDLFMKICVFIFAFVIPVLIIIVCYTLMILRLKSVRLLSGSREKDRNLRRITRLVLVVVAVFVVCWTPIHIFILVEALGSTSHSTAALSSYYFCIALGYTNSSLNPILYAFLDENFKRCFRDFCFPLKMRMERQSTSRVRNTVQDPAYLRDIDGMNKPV
Delta-type opioid receptor, sequence (P41143 whole entry, the tested form may be a part): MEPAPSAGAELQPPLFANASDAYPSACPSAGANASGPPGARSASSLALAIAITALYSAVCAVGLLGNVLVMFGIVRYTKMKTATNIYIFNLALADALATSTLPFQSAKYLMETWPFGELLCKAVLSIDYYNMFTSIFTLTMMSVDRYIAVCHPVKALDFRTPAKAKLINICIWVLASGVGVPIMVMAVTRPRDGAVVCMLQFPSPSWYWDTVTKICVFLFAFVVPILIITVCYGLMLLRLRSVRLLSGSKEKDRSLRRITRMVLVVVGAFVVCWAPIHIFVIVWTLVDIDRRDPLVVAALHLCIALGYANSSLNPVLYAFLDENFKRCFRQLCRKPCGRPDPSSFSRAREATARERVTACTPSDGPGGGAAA
Mu-type opioid receptor, sequence (P35372 whole entry): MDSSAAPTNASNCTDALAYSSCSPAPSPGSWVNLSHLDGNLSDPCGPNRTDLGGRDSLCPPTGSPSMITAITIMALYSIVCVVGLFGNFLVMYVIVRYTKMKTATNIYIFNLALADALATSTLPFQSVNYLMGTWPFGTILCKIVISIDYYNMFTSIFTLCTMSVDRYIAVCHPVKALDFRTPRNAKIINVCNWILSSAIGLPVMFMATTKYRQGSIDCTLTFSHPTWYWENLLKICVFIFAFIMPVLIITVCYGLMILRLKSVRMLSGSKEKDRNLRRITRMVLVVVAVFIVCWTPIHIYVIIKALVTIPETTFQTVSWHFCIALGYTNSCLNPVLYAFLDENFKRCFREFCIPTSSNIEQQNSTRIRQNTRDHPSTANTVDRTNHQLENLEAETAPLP

`COC(=O)[C@@H]1C[C@H](O[C@H]2CCCO2)C(=O)[C@H]2[C@@]1(C)CC[C@H]1C(=O)O[C@H](c3ccoc3)C[C@]21C`: the Ki is 0.081 µM in assay [1], > 10 µM at Mu-type opioid receptor and > 10 µM in assay [4]. Further, the ED50 in assay [2] stood at 0.69 µM. The Emax in assay [3] is 103%.

As to `COCO[C@H]1C[C@@H](C(=O)OC)[C@]2(C)CC[C@H]3C(=O)O[C@H](C(=O)N4CCCCC4)C[C@]3(C)[C@H]2C1=O`, the Ki in assay [1] was 0.059 µM; on Mu-type opioid receptor, > 3 µM; in assay [4], > 3 µM. Besides, in assay [3], the maximal response (Emax) was found to be 113%.

`CCOC(=O)O[C@H]1C[C@@H](C(=O)OC)[C@]2(C)CC[C@H]3C(=O)O[C@H](c4ccoc4)C[C@]3(C)[C@H]2C1=O`: the figures for the Ki (in assay [1]; on Mu-type opioid receptor; in assay [4]) were 0.171 µM, > 10 µM and > 10 µM, respectively.

With `CCO[C@H](CBr)O[C@H]1C[C@@H](C(=O)OC)[C@]2(C)CC[C@H]3C(=O)O[C@H](c4ccoc4)C[C@]3(C)[C@H]2C1=O`, the values for the Ki (in assay [1]; at Mu-type opioid receptor; in assay [4]) were 7.44 µM, 3.52 µM and > 5 µM, respectively.

With `COC(=O)[C@@H]1C[C@H](O[C@@H]2CCCCO2)C(=O)[C@H]2[C@@]1(C)CC[C@H]1C(=O)O[C@H](c3ccoc3)C[C@]21C`, the Ki in assay [1] is 0.00621 µM; on Mu-type opioid receptor it was > 10 µM; in assay [4] it was > 10 µM. For the same compound, the Emax in assay [3] worked out at 109%. In addition, the result with Rattus norvegicus was Active.

On to `CCO[C@@H](CBr)O[C@H]1C[C@@H](C(=O)OC)[C@]2(C)CC[C@H]3C(=O)O[C@H](c4ccoc4)C[C@]3(C)[C@H]2C1=O`, for which the Ki in assay [1] is 5.26 µM; on Mu-type opioid receptor, > 3 µM; in assay [4] it was > 5 µM.

Turning to `CCNC(=O)O[C@H]1C[C@@H](C(=O)OC)[C@]2(C)CC[C@H]3C(=O)O[C@H](c4ccoc4)C[C@]3(C)[C@H]2C1=O`, the EC50 in assay [5] is > 1 µM. Besides, the Ki in assay [1] was > 10 µM; on Mu-type opioid receptor, 1.54 µM; in assay [4], > 10 µM.

As to `COC(=O)[C@@H]1C[C@H](OC=O)C(=O)[C@H]2[C@@]1(C)CC[C@H]1C(=O)O[C@H](c3ccoc3)C[C@]21C`, the Ki in assay [1] was 0.041 µM; on Mu-type opioid receptor, > 10 µM; in assay [4], > 10 µM.

Consider `COC(=O)[C@@H]1C[C@H](O[C@H]2CCCCO2)C(=O)[C@H]2[C@@]1(C)CC[C@H]1C(=O)O[C@H](c3ccoc3)C[C@]21C`, for which the Ki in assay [1] was 0.3 µM; on Mu-type opioid receptor it was > 10 µM; in assay [4], > 10 µM.

In the case of `COC(=O)[C@@H]1C[C@H](OC(C)=O)C(=O)[C@H]2[C@@]1(C)CC[C@H]1C(=O)O[C@H](C(=O)N3CCCCC3)C[C@]21C`, the affinity in assay [1] (cho) corresponds to a Ki of 0.14 µM. Besides, in assay [2], the ED50 is 5.11 µM. The Emax in assay [3] is 85%.

For `COC(=O)[C@@H]1C[C@H](O[C@@H]2CCCO2)C(=O)[C@H]2[C@@]1(C)CC[C@H]1C(=O)O[C@H](c3ccoc3)C[C@]21C`, the Ki was 0.075 µM in assay [1], > 10 µM on Mu-type opioid receptor and > 10 µM in assay [4]. Besides, the ED50 in assay [2] was determined as 1.22 µM. Also, the Emax in assay [3] was determined as 112%.

With `CCO[C@H](C)O[C@H]1C[C@@H](C(=O)OC)[C@]2(C)CC[C@H]3C(=O)O[C@H](c4ccoc4)C[C@]3(C)[C@H]2C1=O`, the Ki on Mu-type opioid receptor was > 5.8 µM; in assay [4] it was > 5 µM.

For `CCOCO[C@H]1C[C@@H](C(=O)OC)[C@]2(C)CC[C@H]3C(=O)O[C@H](c4ccoc4)C[C@]3(C)[C@H]2C1=O` [SALVINORIN B ETHOXYMETHYL ETHER], the Ki in assay [1] was 0.00313 µM; at Mu-type opioid receptor, 0.041 µM; in assay [4], 1.02 µM. Also, in assay [3], the Emax was determined as 127%.

Turning to `CCO[C@@H](C)O[C@H]1C[C@@H](C(=O)OC)[C@]2(C)CC[C@H]3C(=O)O[C@H](c4ccoc4)C[C@]3(C)[C@H]2C1=O`, the Ki on Mu-type opioid receptor was 0.777 µM; in assay [4] it was > 5 µM.
